Compounds with a hit are over-represented: about 3.8% of the library has one in this group of screens.
RAM inhibit: blocks the yeast RAM network | S. cerevisiae dse1pr::URA3 reporter, 5-FOA growth OD615, 2 d; analog-sensitive cbk1-as2 kinase mutant strain | inhibition, % at 50 µM | actives 1.8% (n = 190,000);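 active = inhibition above a set limit, 3 SD over mean compound inhibition, cut at about 8.4% in these data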;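 note: inhibition rescues growth on 5-FOA so higher OD means more RAM inhibition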
NPY-Y2 PAM-ag: human NPY-Y2 potentiation or agonism, primary screen. cells expressing NPY-Y2, potentiator/agonist read-out. AID 1359. actives 0.45% (n = 220,000). activation, % at 3.6 µM; in the data active = activation above about 27%;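 note: cells stimulated with NPY near EC25 plus isoproterenol at EC100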
NPY-Y2 antag: NPY-Y2 (human) receptor antagonism; P49146; NPY-Y2 expressing cells, antagonist mode; inhibition, % at 2.7 µM; actives 0.99% (n = 140,000); in the data active = inhibition above about 17%
NPY-Y1 PAM-ag: human NPY-Y1 potentiation or agonism, primary screen; P25929; NPY-Y1 expressing cells, potentiator/agonist activation; activation, % at 3.6 µM; actives 0.37% (n = 220,000); in the data active = activation above about 33%, passing the limit was not always enough;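 note: cells stimulated with NPY at EC10 then isoproterenol at EC100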
Target sequence (P25929 whole entry, looked up): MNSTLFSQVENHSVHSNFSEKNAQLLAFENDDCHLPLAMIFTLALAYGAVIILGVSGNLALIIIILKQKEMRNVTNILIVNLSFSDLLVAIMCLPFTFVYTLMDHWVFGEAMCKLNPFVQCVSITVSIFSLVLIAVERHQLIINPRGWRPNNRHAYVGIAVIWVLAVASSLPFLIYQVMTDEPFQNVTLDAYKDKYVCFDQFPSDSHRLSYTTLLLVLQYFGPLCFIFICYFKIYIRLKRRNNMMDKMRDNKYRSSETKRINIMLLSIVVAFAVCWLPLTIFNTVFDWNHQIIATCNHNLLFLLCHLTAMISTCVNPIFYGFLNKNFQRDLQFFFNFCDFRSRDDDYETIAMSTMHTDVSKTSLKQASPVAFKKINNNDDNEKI
INS promoter inh: TRM-6 insulin promoter activity inhibition; TRM-6 cells, insulin promoter-eGFP reporter, imaging; reporter expression induced with tamoxifen; inhibition, % at 2 µM; actives 0.9% (n = 130,000); AID 1273;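 active = inhibition above the mean plus 3 SD, with well images judged a real hit on visual review, cut at about 60% in these data, passing the limit was not always enough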
NPY Y1 blocker: NPY-Y1 (human) receptor antagonism; P25929; HEK293-CNG Y1 cells, membrane potential fluorescence; NPY at EC95, then isoproterenol; inhibition, % at 3.6 µM; actives 1% (n = 200,000);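 active = inhibition above the campaign mean inhibition of all tested compounds plus 3 SD, cut at about 20% in these data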
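Test system: HEK293 cells co-expressing NPY Y1 receptor and cyclic-nucleotide gated channel; Also added: NPY (25 nM), isoproterenol (1 µM), Ro 20-1724 (25 µM); Compound dosing: one concentration, 3.6 µM, in 0.4% DMSO; Timing: dye 3 h, compound 60 min room temperature, stimulation 45 min; Technique: Membrane-potential fluorescent dye readout.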
A number is an active result; i = inactive; nt = not tested or not shown.

SMILES	RAM inhibit	NPY-Y2 PAM-ag	NPY-Y2 antag	NPY-Y1 PAM-ag	INS promoter inh	NPY Y1 blocker
COc1cccc(NC(=O)Nc2ccc(C(C)(C)C)cc2)c1	9.9	i	nt	i	nt	i
O=C(CCCSc1nnnn1-c1cccc2ccccc12)c1ccc(F)cc1	9.4	i	i	i	nt	i
Cc1ccc(N(CC(=O)NCCSc2nc3ccccc3s2)S(=O)(=O)c2ccccc2)c(C)c1	9.2	i	i	i	i	i
COc1ccc(O)c(-c2cc(-c3cccc(Br)c3)n[nH]2)c1	10	i	i	i	nt	i
Nc1ncnc(Oc2cccc(C(F)(F)F)c2)c1[N+](=O)[O-]	i	i	nt	i	i	i
Cc1ccc(C(=O)COC(=O)c2cn3ccccc3n2)cc1	i	i	nt	i	nt	i
O=C(Nc1ccccc1-c1nnc(SCc2ccc(Cl)cc2)o1)c1ccccc1	8.4	i	i	i	i	i
COc1ccc(C)cc1S(=O)(=O)N(CC(=O)Nc1cc([N+](=O)[O-])ccc1C)c1ccc(C)c(C)c1	i	i	i	i	nt	i
CN(Cc1ccc(O)cc1)C1CCCCC1	i	i	i	i	92	i
Cc1ccc(NC(=O)NC(=O)CN2C(=O)NC3(CCCCCCC3)C2=O)c(C)c1	i	i	i	40	i	i
CCCN(CCC)C(=O)Cc1coc2ccc3ccccc3c12	i	i	i	i	i	i
CCOC(=O)COc1ccc2c3c(c(=O)oc2c1C)CCC3	i	i	i	i	i	i
Cc1cc([N+](=O)[O-])cc2c1NC(=O)C2(O)N1CCOCC1 (centres undefined)	i	i	nt	i	i	i
COc1cccc(NC(=O)NC2CCCCC2C)c1 (centres undefined)	i	i	nt	i	nt	i
O=C(OCc1ccccc1)/C(=C/c1ccc(Cl)cc1)NC(=O)c1ccccc1Cl	9.2	i	i	i	nt	i
CN(C)/C=C/C(=O)c1nn(-c2ccc(F)cc2)ccc1=O	nt	i	nt	i	nt	nt
O=C(NC1CCCC1)C(c1ccsc1)N(C(=O)Cc1cccs1)c1ccccc1 (centres undefined)	i	i	i	i	i	i
CCCNC(=O)OCc1cccnc1Sc1ccc(C)cc1	i	i	nt	i	i	i
Cc1c(NC(=O)c2nn3c(C(F)(F)F)cc(-c4ccccc4)nc3c2Br)c(=O)n(-c2ccccc2)n1C	8.6	i	i	i	i	i
COc1ccc(CNC(=O)C(C#N)c2nc3ccccc3nc2N2CCN(C)CC2)cc1 (centres undefined)	i	i	18	i	i	i
Cc1ccc(CNC(=O)CSc2nc3c(sc4ccccc43)c(=O)n2CCCN2CCCC2)cc1	i	i	nt	i	i	21
Cc1ccc(/C=C/c2nc3ccccc3[nH]2)o1	i	i	nt	i	71	i
COc1ccccc1N(CC(O)Cn1c2ccccc2c2ccccc21)S(=O)(=O)c1ccccc1 (centres undefined)	i	i	i	i	i	i
C#CCn1cc(/C=N/Nc2nc3ccccc3[nH]2)c2ccccc21	i	49	i	45	i	i
CC(C)(C)NS(=O)(=O)c1ccc(NS(=O)(=O)c2ccc(F)cc2)cc1	i	90	i	i	i	i
SMILES	RAM inhibit	NPY-Y2 PAM-ag	NPY-Y2 antag	NPY-Y1 PAM-ag	INS promoter inh	NPY Y1 blocker
Cc1ccccc1CSc1nnc(-c2cccs2)n1Cc1ccco1	i	i	24	i	i	23
CCOC(=O)/C(C#N)=C1/C=C(C)NC(c2ccccc2O)=N1	i	i	i	i	i	i
CCCCn1c(=N)n(CC(O)c2ccccc2)c2ccccc21 (centres undefined)	nt	i	nt	i	nt	nt
CNC(=S)SCCOc1ccccc1C	i	i	i	i	nt	i
Cc1ccccc1NC(=S)c1nc2ccccc2[nH]1	i	i	i	i	97	i
O=C(Nc1nccs1)c1ccc(-c2ccc(Cl)cc2Cl)o1	9.5	i	i	i	nt	i
CCOc1ccc(C(=O)NC2=NCCS2)cc1	i	i	nt	i	83	i
CC1=C(CCN2CCN(C(C)C)C(CCO)C2)C(C)(C)CCC1 (centres undefined)	i	i	nt	i	nt	i
COc1ccc(CNC(=O)c2cccnc2Sc2ccc(C)c(C)c2)cc1	9.3	i	i	i	i	i
Nc1cc(C(F)(F)F)ccc1-n1cccc1	i	i	nt	i	nt	i

High-throughput results from PubChem.
